Where “and” joins values, the source holds several entries; their conditions need not be identical. Identical values can stand only once.
System: Fibroblast
Assay: Multiplex assay against human fibroblast
Type: toxicity, cell-based
Procedure, shortened: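 Values for tubulin, mitochondrial-mass and membrane-permeability phenotypes are per cents of cells with healthy nuclei. These cells were identified by CellPathfinder machine-learning gating of live cells that had been stained at seeding with Hoechst33342, BioTracker Green Microtubule Cytoskeleton Dye, MitoTracker Red and Annexin V Alexa Fluor 680 and imaged on a CQ1 microscope at 37°C and 5% CO2 after compound addition. The gating first set Hoechst high-intensity objects apart from normal cells, then split normal cells into healthy, pyknosed or fragmented nuclei, and pyknosed cells into mitotic or apoptotic.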

[1] = 12 h, 1 µM, compound concentration 1 uM
[2] = 12 h, 10 µM, compound concentration 10 uM
[3] = 24 h, 1 µM, compound concentration 1 uM
[4] = 24 h, 10 µM, compound concentration 10 uM
[5] = 48 h, 1 µM, compound concentration 1 uM
[6] = 48 h, 10 µM, compound concentration 10 uM

CCCOc1ccc2[nH]cc(C3=CCNCC3)c2n1.Cl
Population Apoptotic (%) [1]: 42% and 48%
Population Fragmented Nuclei (%) [1]: 13% and 25%
Population Healthy Nuclei (%) [1]: 71% and 52%
Population Hoechst High Intensity Objects (%) [1]: 2% and 0%
Population Membrane Permeable-Phenotype (%) [1]: 0% and 8%
Population Mitochondria Different-Phenotype (%) [1]: 6% and 2%
Population Mitotic Cells (%) [1]: 57% and 51%
Population Normal (%) [1]: 97% and 99%
Population Pyknosed Nuclei (%) [1]: 15% and 21%
Population Tubulin-Different-Phenotype (%) [1]: 27% and 47%
Total Cell Count [1]: 143 and 137
Population Apoptotic (%) [2]: 70% and 40%
Population Fragmented Nuclei (%) [2]: 16% and 31%
Population Healthy Nuclei (%) [2]: 70% and 48%
Population Hoechst High Intensity Objects (%) [2]: 4% and 2%
Population Membrane Permeable-Phenotype (%) [2]: 0% and 1%
Population Mitochondria Different-Phenotype (%) [2]: 12% and 10%
Population Mitotic Cells (%) [2]: 29% and 60%
Population Normal (%) [2]: 95% and 97%
Population Pyknosed Nuclei (%) [2]: 13% and 20%
Population Tubulin-Different-Phenotype (%) [2]: 41% and 59%
Total Cell Count [2]: 133 and 125
Population Apoptotic (%) [3]: 57% and 38%
Population Fragmented Nuclei (%) [3]: 14% and 28%
Population Healthy Nuclei (%) [3]: 76% and 52%
Population Hoechst High Intensity Objects (%) [3]: 2% and 0%
Population Membrane Permeable-Phenotype (%) [3]: 0% and 5%
Population Mitochondria Different-Phenotype (%) [3]: 6% and 5%
Population Mitotic Cells (%) [3]: 42% and 61%
Population Normal (%) [3]: 97% and 100%
Population Pyknosed Nuclei (%) [3]: 9% and 18%
Population Tubulin-Different-Phenotype (%) [3]: 20% and 40%
Total Cell Count [3]: 155 and 140
Population Apoptotic (%) [4]: 61% and 50%
Population Fragmented Nuclei (%) [4]: 23% and 20%
Population Healthy Nuclei (%) [4]: 64% and 68%
Population Hoechst High Intensity Objects (%) [4]: 1% and 2%
Population Membrane Permeable-Phenotype (%) [4]: 0% and 4%
Population Mitochondria Different-Phenotype (%) [4]: 12% and 8%
Population Mitotic Cells (%) [4]: 38% and 50%
Population Normal (%) [4]: 98% and 97%
Population Pyknosed Nuclei (%) [4]: 11%
Population Tubulin-Different-Phenotype (%) [4]: 36% and 61%
Total Cell Count [4]: 159 and 107
Population Apoptotic (%) [5]: 69% and 64%
Population Fragmented Nuclei (%) [5]: 17% and 36%
Population Healthy Nuclei (%) [5]: 74% and 53%
Population Hoechst High Intensity Objects (%) [5]: 2% and 4%
Population Membrane Permeable-Phenotype (%) [5]: 0% and 5%
Population Mitochondria Different-Phenotype (%) [5]: 5% and 2%
Population Mitotic Cells (%) [5]: 30% and 35%
Population Normal (%) [5]: 97% and 95%
Population Pyknosed Nuclei (%) [5]: 8% and 9%
Population Tubulin-Different-Phenotype (%) [5]: 23% and 40%
Total Cell Count [5]: 162 and 147
Population Apoptotic (%) [6]: 73% and 60%
Population Fragmented Nuclei (%) [6]: 21% and 32%
Population Healthy Nuclei (%) [6]: 65% and 62%
Population Hoechst High Intensity Objects (%) [6]: 2% and 5%
Population Membrane Permeable-Phenotype (%) [6]: 0% and 4%
Population Mitochondria Different-Phenotype (%) [6]: 9% and 13%
Population Mitotic Cells (%) [6]: 26% and 40%
Population Normal (%) [6]: 97% and 94%
Population Pyknosed Nuclei (%) [6]: 13% and 4%
Population Tubulin-Different-Phenotype (%) [6]: 45% and 44%
Total Cell Count [6]: 150 and 116

COc1ccccc1N1CCN(C[C@@H](C(=O)NC(C)(C)C)c2ccccc2)CC1.Cl.Cl
Population Apoptotic (%) [1]: 43% and 40%
Population Fragmented Nuclei (%) [1]: 12% and 25%
Population Healthy Nuclei (%) [1]: 70% and 43%
Population Hoechst High Intensity Objects (%) [1]: 2% and 5%
Population Membrane Permeable-Phenotype (%) [1]: 0%
Population Mitochondria Different-Phenotype (%) [1]: 8% and 4%
Population Mitotic Cells (%) [1]: 56% and 60%
Population Normal (%) [1]: 97% and 94%
Population Pyknosed Nuclei (%) [1]: 16% and 30%
Population Tubulin-Different-Phenotype (%) [1]: 37% and 43%
Total Cell Count [1]: 141 and 155
Population Apoptotic (%) [2]: 50% and 48%
Population Fragmented Nuclei (%) [2]: 20% and 32%
Population Healthy Nuclei (%) [2]: 59% and 42%
Population Hoechst High Intensity Objects (%) [2]: 5%
Population Membrane Permeable-Phenotype (%) [2]: 1% and 6%
Population Mitochondria Different-Phenotype (%) [2]: 20% and 12%
Population Mitotic Cells (%) [2]: 50% and 51%
Population Normal (%) [2]: 94%
Population Pyknosed Nuclei (%) [2]: 20% and 24%
Population Tubulin-Different-Phenotype (%) [2]: 66% and 70%
Total Cell Count [2]: 134 and 116
Population Apoptotic (%) [3]: 50%
Population Fragmented Nuclei (%) [3]: 12% and 24%
Population Healthy Nuclei (%) [3]: 73% and 55%
Population Hoechst High Intensity Objects (%) [3]: 2% and 3%
Population Membrane Permeable-Phenotype (%) [3]: 0% and 8%
Population Mitotic Cells (%) [3]: 50%
Population Normal (%) [3]: 97% and 96%
Population Pyknosed Nuclei (%) [3]: 14% and 19%
Population Tubulin-Different-Phenotype (%) [3]: 32% and 50%
Total Cell Count [3]: 143 and 151
Population Apoptotic (%) [4]: 83% and 40%
Population Fragmented Nuclei (%) [4]: 19% and 39%
Population Healthy Nuclei (%) [4]: 65% and 41%
Population Hoechst High Intensity Objects (%) [4]: 8% and 3%
Population Membrane Permeable-Phenotype (%) [4]: 0% and 8%
Population Normal (%) [4]: 91% and 96%
Population Pyknosed Nuclei (%) [4]: 14% and 19%
Population Tubulin-Different-Phenotype (%) [4]: 63% and 76%
Total Cell Count [4]: 132 and 116
Population Apoptotic (%) [5]: 84% and 60%
Population Fragmented Nuclei (%) [5]: 18% and 31%
Population Healthy Nuclei (%) [5]: 71% and 52%
Population Hoechst High Intensity Objects (%) [5]: 5%
Population Membrane Permeable-Phenotype (%) [5]: 1% and 5%
Population Mitochondria Different-Phenotype (%) [5]: 12% and 5%
Population Mitotic Cells (%) [5]: 15% and 40%
Population Normal (%) [5]: 94%
Population Pyknosed Nuclei (%) [5]: 10% and 15%
Population Tubulin-Different-Phenotype (%) [5]: 34% and 56%
Total Cell Count [5]: 138 and 171
Population Apoptotic (%) [6]: 84% and 44%
Population Fragmented Nuclei (%) [6]: 18% and 50%
Population Healthy Nuclei (%) [6]: 63% and 41%
Population Membrane Permeable-Phenotype (%) [6]: 0% and 8%
Population Normal (%) [6]: 85% and 96%
Population Pyknosed Nuclei (%) [6]: 18% and 7%
Population Tubulin-Different-Phenotype (%) [6]: 65% and 67%
Total Cell Count [6]: 122
